Key:
Rattus norvegicus [1] = test: Effect on serum Triglycerides was determined in normal rats at a dose of 0.1 (mmol/kg)/day; assay type: functional
Procedure, shortened: (§1)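 Normal rats, 8-10 per group, dosed daily for 7 consecutive days by gastric intubation with compound suspended in 2% Tween 80. Decapitated 3 h after last dose; serum triglycerides measured by semiautomated method. Result expressed as % change from vehicle control group mean; significance by two-tailed Student's t test.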

Rattus norvegicus [2] = test: Effect on serum Triglycerides was determined in normal rats at a dose of 0.02 (mmol/kg)/day; assay type: functional; procedure, shortened: as §1
Rattus norvegicus [3] = test: Effect on serum Triglycerides was determined in normal rats at a dose of 0.2 (mmol/kg)/day; assay type: functional; procedure, shortened: as §1
Rattus norvegicus [4] = test: Effect on serum Triglycerides was determined in normal rats at a dose of 1 (mmol/kg)/day; assay type: functional; procedure, shortened: as §1
Rattus norvegicus [5] = test: Effect on serum Triglycerides was measured on treated rats at a dose of 0.5 (mmol/kg)/day; assay type: functional, organism-based
Rattus norvegicus [6] = test: Effect on serum Triglycerides was measured on control rats at a dose of 0.5 (mmol/kg)/day; assay type: functional, organism-based
Rattus norvegicus [7] = test: Effect on serum Triglycerides was measured on treated rats at a dose of 0.05 (mmol/kg)/day; assay type: functional, organism-based
Rattus norvegicus [8] = test: Effect on serum Triglycerides was measured on control rats at a dose of 0.05 (mmol/kg)/day; assay type: functional, organism-based
Rattus norvegicus [9] = test: Effect on serum Triglycerides was determined in normal rats at a dose of 0.01 (mmol/kg)/day; assay type: functional; procedure, shortened: as §1
Rattus norvegicus [10] = test: Effect on serum Triglycerides was determined in normal rats at a dose of 0.03 (mmol/kg)/day; assay type: functional; procedure, shortened: as §1
Rattus norvegicus [11] = test: Effect on serum Triglycerides levels was measured on treated rats at a dose of 0.05 (mmol/kg)/day; assay type: functional, organism-based
Rattus norvegicus [12] = test: Effect on serum Triglycerides levels was measured on treated rats at a dose of 0.5 (mmol/kg)/day; assay type: functional, organism-based
Rattus norvegicus [13] = test: Effect on serum Triglycerides levels was measured on control rats at a dose of 0.5 (mmol/kg)/day; assay type: functional, organism-based
Rattus norvegicus [14] = test: Effect on serum Triglycerides levels was measured on control rats at a dose of 0.05 (mmol/kg)/day; assay type: functional, organism-based
Rattus norvegicus [15] = test: Effect on liver weight was measured on treated rats at a dose of 0.5 (mmol/kg)/day; assay type: functional
Rattus norvegicus [16] = test: Effect on liver weight was measured on treated rats at a dose of 0.05 (mmol/kg)/day; assay type: functional
Rattus norvegicus [17] = test: Effect on liver weight was measured on control rats at a dose of 0.5 (mmol/kg)/day; assay type: functional
Rattus norvegicus [18] = test: Effect on liver weight was measured on control rats at a dose of 0.05 (mmol/kg)/day; assay type: functional
Rattus norvegicus [19] = test: Effect on serum Triglycerides was determined in normal rats at a dose of 0.005 (mmol/kg)/day; assay type: functional; procedure, shortened: as §1

| Compound | Change (Rattus norvegicus [1]) [%] | Change (Rattus norvegicus [2]) [%] | Change (Rattus norvegicus [3]) [%] | Change (Rattus norvegicus [4]) [%] | also measured |
| --- | --- | --- | --- | --- | --- |
| CC1(C)OC(C(=O)O)=CC1=O | -43 | -36 | -36 | -36 | – |
| COC(=O)C1=CC(=O)C(C)(c2ccccc2)O1 (centres undefined) | -40 | -34 | -40 | -53 | – |
| CC1(c2ccccc2)OC(=O)C(=O)CC1=O (centres undefined) | -27 | -13 | -31 | – | – |
| CC1(c2ccc(Cl)cc2)OC(C(=O)O)=CC1=O (centres undefined) | – | -27 | -42 | – | – |
| CC(C)C1(c2ccccc2)OC(C(=O)O)=CC1=O (centres undefined) | -2 | -10 | -31 | -53 | – |
| O=C(O)C1=CC(=O)C2(CCCc3ccccc32)O1 (centres undefined) | – | – | – | -43 | – |
| O=C(O)c1cccnc1 | – | – | – | – | Serum TG (Rattus norvegicus [5]): 47 mg/dL; Serum TG (Rattus norvegicus [6]): 88 mg/dL; Serum TG (Rattus norvegicus [7]): 97 mg/dL; Serum TG (Rattus norvegicus [8]): 104 mg/dL |
| CC1(c2ccccc2)OC(C(=O)O)=CC1=O (single isomer, unassigned; (-)) [ACIFRAN] | -31 | – | – | – | Change (Rattus norvegicus [9]): -11%; Change (Rattus norvegicus [10]): -23% |
| CC1(c2ccccc2)OC(C(=O)O)=CC1=O (stereo in doubt; 5b) | – | – | – | – | Serum TG (Rattus norvegicus [11]): 58 mg/dL; Serum TG (Rattus norvegicus [12]): 38 mg/dL; Serum TG (Rattus norvegicus [13]): 98 mg/dL; Serum TG (Rattus norvegicus [14]): 104 mg/dL |
| CC1(c2ccccc2)OC(C(=O)O)=CC1=O (stereo in doubt; 5b) [ACIFRAN] | -44 | -40 | -52 | -55 | Liver weight (Rattus norvegicus [15]): 10.2 g; Change (Rattus norvegicus [9]): -37%; Liver weight (Rattus norvegicus [16]): 8.7 g; Liver weight (Rattus norvegicus [17]): 10.2 g; Liver weight (Rattus norvegicus [18]): 8.5 g; Change (Rattus norvegicus [10]): -43%; Change (Rattus norvegicus [19]): -23% |
| CC1(c2ccccc2)OC(C(=O)O)=CC1=O (stereo in doubt; (+)-5b) [ACIFRAN] | -38 | – | – | – | Change (Rattus norvegicus [9]): -39%; Change (Rattus norvegicus [10]): -29% |
| CCOC(=O)C(C)(C)Oc1ccc(Cl)cc1 [CLOFIBRATE] | -9 | – | -36 | -55 | Serum TG (Rattus norvegicus [5]): 43 mg/dL; Liver weight (Rattus norvegicus [15]): 10.7 g; Liver weight (Rattus norvegicus [16]): 8.4 g; Serum TG (Rattus norvegicus [6]): 87 mg/dL; Liver weight (Rattus norvegicus [17]): 9 g; Serum TG (Rattus norvegicus [7]): 101 mg/dL; Liver weight (Rattus norvegicus [18]): 8.5 g; Serum TG (Rattus norvegicus [8]): 104 mg/dL |

From ChEMBL document CHEMBL1122164, “Hypolipidemic 4,5-dihydro-4-oxo-5,5-disubstituted-2-furancarboxylic acids” (1982)
